We go through four molecules from ChEMBL document CHEMBL1126613, “Centrally acting serotonergic agents. Synthesis and structure-activity relationships of C-1- or C-3-substituted derivatives of 8-hydroxy-2-(di-n-propylamino)tetralin” (J Med Chem, 1993).

For assay [1], the system named is Mus musculus. The experiment in a line: Tested in vivo for the effective dose administered orally in mouse hypothermia assay. Format: functional. The settings on record: po. The gist of the method: (§1)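 Charles River CF-1 mice (18-22 g, 4 per dose), housed individually 20 min before testing. Rectal temperature taken before dosing and 20 min after (sc 0.1 mL; oral 0.2 mL by gavage needle). A drop of ≥2 °F counted as positive. Doses started at 30 mg/kg and fell by half-log until 0/4 responded.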

The test system of assay [2] is Mus musculus. In words: Tested in vivo for the maximum temperature decrease in mouse hypothermia assay. The format is functional. The gist of the method: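 CF-1 mice (18-22 g, 4 per dose), dosed sc or orally. Rectal temperature measured before dosing and 20 min after. The mean maximum temperature drop (°F) at 20 min after any dose is recorded as an efficacy index.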

The species named for assay [3] is Felis catus. In words: Dose at which the SND has been reduced to 50% of the pretreatment value. The format is functional. The gist of the method:
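Adult cats (2.5-4.0 kg), ketamine 11 mg/kg im then chloralose 80 mg/kg iv, ventilated, gallamine-paralyzed, rectal temperature 37-38 °C. Sympathetic nerve discharge quantified by cumulative integration. Cumulative iv doses were given at 20-min intervals. Value is the dose reducing discharge to 50% of pretreatment.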

Assay [4] has as its system Felis catus. In words: Dose on arterial blood pressure (BP) in anesthetized cat. The format is functional. The gist of the method:
(§2)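 Adult cats (2.5-4.0 kg) anesthetized with ketamine 11 mg/kg im, then chloralose 80 mg/kg iv. Femoral artery cannulated for blood pressure, femoral vein for drug. Ventilated, paralyzed with gallamine 4 mg/kg iv, rectal temperature held at 37-38 °C. Cumulative iv doses given at 20-min intervals. Maximum decrease reported following a 1 mg/kg iv dose.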

For assay [5], the system named is Rattus norvegicus. In words: Effect on the synthesis rate of dopamine (DOPA) accumulation at 3.4 umol/kg in the rat ventral limbic brain region. Format: functional, Limbic system. In outline: (§3)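 Male Sprague-Dawley rats dosed sc with drug or vehicle at time zero. NSD 1015 (100 mg/kg ip) given 15 min later to block aromatic decarboxylase. Brain DOPA and 5-HTP measured by electrochemical detection with peak integration. Expressed as percent change from NSD 1015 plus saline controls. Control and test groups N = 6 each, compared by unpaired t test.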

The subject of assay [6] is Mus musculus. The experiment in a line: Behavioral time in mouse face to face assay at 0 umol/kg administered intraperitoneally. The format is functional. The gist of the method:
(§4)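 Male CF-1 mice (Charles River, 19-29 g), 8 pairs per dose, dosed sc, ip or orally in 0.25% methylcellulose or 0.1% citric acid; 30 min absorption housed with familiar partner. Pairs from different home cages placed in small litter-floored cage; face-to-face interaction duration scored visually for 3 min. Wilcoxon rank sum (two-tailed) vs daily control, p < 0.05.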

Assay [7] concerns Rattus norvegicus. In words: Effect on the synthesis rate of 5 HTP accumulation at 68 umol/kg in the rat ventral limbic brain region. Format: functional, Limbic system. In outline:
as §3

The species named for assay [8] is Felis catus. In words: Maximum decrease observed. Format: functional. Also noted: unit not given here.
The subject of assay [9] is Rattus norvegicus. In words: Effect on the synthesis rate of dopamine (DOPA) accumulation at the dose of 68 umol/kg in the rat ventral limbic brain region. The format is functional, Limbic system. The gist of the method:
as §3

Assay [10] relates to Mus musculus. The experiment in a line: In vivo effective dose administered subcutaneously in mouse hypothermia assay. The format is functional. As to conditions: sc. The gist of the method:
as §1

In assay [11] the test system is Rattus norvegicus. The experiment in a line: Effect on the synthesis rate of 5 HTP accumulation at 3.4 umol/kg in the rat ventral limbic brain region. Format: functional, Limbic system. In outline:
as §3

Assay [12] has as its system Felis catus. The experiment in a line: Maximum decrease observed following 1 mg/kg dose. The format is functional.
The test system of assay [13] is Rattus norvegicus. The experiment in a line: Effect on the synthesis rate of dopamine (DOPA) accumulation at the dose of 3.5 uM/kg in the rat ventral limbic brain region. The format is functional, Limbic system. The gist of the method: as §3
In assay [14] the test system is Felis catus. In words: Maximum decrease on arterial blood pressure at 1 mg/kg. Format: functional. The gist of the method:
as §2

In assay [15] the test system is Mus musculus. The experiment in a line: Behavioral time in mouse face to face assay at 0.4 umol/kg administered subcutaneously. Format: functional. The gist of the method:
as §4

Assay [16] relates to Mus musculus. In words: Behavioral time in mouse face to face assay at 36 umol/kg administered subcutaneously. Format: functional. In outline: as §4
For assay [17], the system named is Mus musculus. In words: Behavioral time in mouse face to face assay at 3.5 umol/kg administered subcutaneously. Format: functional. The gist of the method: as §4
The subject of assay [18] is Mus musculus. In words: Behavioral time in mouse face to face assay at 0 umol/kg administered subcutaneously. The format is functional. In outline: as §4
In assay [19] the test system is Rattus norvegicus. The experiment in a line: Effect on the synthesis rate of 5 HTP accumulation at the dose of 3.5 umol/kg in the rat ventral limbic brain region. The format is functional, Limbic system. In outline: as §3
The subject of assay [20] is Mus musculus. The experiment in a line: Behavioral time in mouse isolation-induced aggression assay at 0 umol/kg administered perorally. The format is functional. The gist of the method: (§5)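 Male CF-1 mice. Residents were isolated singly for at least 1 month; group-housed intruders were kept 4-6/cage. Mice weighed 28-30 g at first test. Residents got drug ip or orally in 0.25% methylcellulose or 0.1% citric acid 30 min before an untreated intruder was introduced. Latency to fighting was recorded, capped at 600 s. Dosing was blind, 6/group (vehicle n = 12), Wilcoxon rank sum.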

The subject of assay [21] is Mus musculus. In words: Behavioral time in mouse face to face assay at 35 umol/kg administered perorally. The format is functional. The gist of the method: as §4
Assay [22] has as its system Mus musculus. In words: Behavioral time in mouse isolation-induced aggression assay at 35 umol/kg administered perorally (*P<0.05). Format: functional. In outline:
as §5

Assay [23] has as its system Mus musculus. In words: Behavioral time in mouse face to face assay at 3.5 umol/kg administered perorally. The format is functional. The gist of the method: as §4
The subject of assay [24] is Mus musculus. The experiment in a line: Behavioral time in mouse isolation-induced aggression assay at 0 umol/kg administered intraperitoneally. The format is functional. The gist of the method: as §5
Assay [25] deals with Mus musculus. The experiment in a line: Behavioral time in mouse isolation-induced aggression assay at 3.5 umol/kg administered perorally. Format: functional. In outline: as §5
Assay [26] has as its system Mus musculus. In words: Behavioral time in mouse isolation-induced aggression assay at 3.5 umol/kg administered intraperitoneally (*P<0.05). Format: functional. In outline: as §5
The subject of assay [27] is Mus musculus. The experiment in a line: Behavioral time in mouse face to face assay at 11 umol/kg administered perorally. The format is functional. In outline:
as §4

Assay [28] relates to Mus musculus. The experiment in a line: Behavioral time in mouse isolation-induced aggression assay at 11 umol/kg administered intraperitoneally (*P<0.05). Format: functional. The gist of the method:
as §5

Assay [29] deals with Mus musculus. In words: Behavioral time in mouse face to face assay at 0 umol/kg administered perorally. The format is functional. In outline: as §4
The subject of assay [30] is Mus musculus. In words: Behavioral time in mouse isolation-induced aggression assay at 11 umol/kg administered perorally. Format: functional. In outline:
as §5

In assay [31] the test system is Rattus norvegicus. In words: Effect on the synthesis rate of 5 HTP accumulation at the dose of 9.7 uM/kg in the rat ventral limbic brain region. Format: functional, Limbic system. In outline:
as §3

The subject of assay [32] is Rattus norvegicus. The experiment in a line: Effect on the synthesis rate of dopamine (DOPA) accumulation at the dose of 9.7 umol/kg in the rat ventral limbic brain region. Format: functional, Limbic system. In outline:
as §3

Values joined by “and” are separate entries in the source; they are usually repeats but may differ in a detail not shown here. Identical values can stand only once.

As for `C=CC[C@@H]1c2c(cccc2OC)CC[C@H]1NCCC` (relative stereo), the figures for the ED50 in the assay with Mus musculus [1], in the assay filed under Felis catus [3] and in the assay on Mus musculus [10] were 59 µmol/kg, 1.35 µmol/kg and 14 µmol/kg, respectively. In the assay on Mus musculus [2], the TMP.decrease was 10.2 degrees F and 5.8 degrees F. Besides, the BP in the assay with Felis catus [4] is listed as 71%. The Change was -4.3% in the assay on Rattus norvegicus [5], -16% in the assay with Rattus norvegicus [7], 8.1% in the assay with Rattus norvegicus [9] and -6.9% in the assay with Rattus norvegicus [11]. The Time in the assay on Mus musculus [6] turned out to be 0.4 s. The Max decrease in the assay filed under Felis catus [8] is 16; in the assay with Felis catus [12], 66.
In the case of `C=CC[C@H]1c2c(O)cccc2CC[C@H]1NCCC`, the Change was 14% in the assay on Rattus norvegicus [13] and -53% with Rattus norvegicus [19]. Also, the results for the Max decrease in the assay with Felis catus [14] and in the assay listed under Felis catus [8] were 55 and 10, respectively. Moreover, the 50% effective dose (ED50) with Mus musculus [1] is 61 µmol/kg; in the assay listed under Felis catus [3] it was 0.09 µmol/kg; in the assay on Mus musculus [10] it was 1.1 µmol/kg. Also, the TMP.decrease in the assay with Mus musculus [2] is 9.5 degrees F and 6.9 degrees F. In the assay on Felis catus [4], this molecule showed a BP of 77%. The Time in the assay with Mus musculus [15] stood at 2.9 s; in the assay with Mus musculus [16], 3.8 s; in the assay on Mus musculus [17], 3.9 s; in the assay on Mus musculus [18] it was 2.8 s.
With `CCCN[C@@H]1CCc2cccc(O)c2[C@@H]1CCC`, the Time in the assay with Mus musculus [20] turned out to be 11 s; in the assay on Mus musculus [21], 1.1 s; in the assay on Mus musculus [22] it was 54 s; in the assay with Mus musculus [23] it was 1.1 s; in the assay with Mus musculus [24], 8 s; with Mus musculus [25] it was 28 s. Besides, the Time with Mus musculus [26] turned out to be 97 s; in the assay on Mus musculus [27], 1.3 s; with Mus musculus [28], 125 s; with Mus musculus [29], 1.1 s; with Mus musculus [30] it was 146 s. In addition, the median effective dose (ED50) was found to be 46 µmol/kg with Mus musculus [1] and 6.1 µmol/kg in the assay on Mus musculus [10]. Besides, the TMP.decrease with Mus musculus [2] was 10.4 degrees F and 7.5 degrees F.
With `CCCN[C@@H]1CCc2cccc(OC)c2[C@@H]1CC1CC1`, in the assay with Mus musculus [2], the TMP.decrease was determined as 7.4 degrees F. Also, the Change in the assay on Rattus norvegicus [31] was -25.8%; in the assay with Rattus norvegicus [32] it was 5%. In addition, in the assay on Mus musculus [10], it took a dose of 31 µmol/kg to reach the 50% effect level (ED50).

Usually ED50 stands for the midpoint of the dose-response relation.
